The list is not random: actives were taken first. Their share in the collection is about 0.54%.
PP5 inh = PP5 phosphatase inhibitors, primary screen, biochemical, fluorescence. purified PP5c, OMFP substrate fluorescence. inhibition, % at 6.7 µM. 0.18% of 320,000 active;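 active = inhibition above the campaign's mean inhibition across all tested compounds plus 3 SD, cut at about 9.5% in these data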
ARFGAP1 inhibitor = inhibitors of rat ARFGAP1 GAP activity, primary screen, biochemical, fluorescence polarization, GDP tracer; ADP-ribosylation factor GTPase-activating protein 1 (Rattus norvegicus), Q62848; Arfgap1-stimulated ARF1 GTP hydrolysis, GDP FP detection; inhibition, % at 16.5 µM; 0.26% of 360,000 active; AID 651572, 2012;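 active = inhibition above a per-plate limit, mean inhibition of low control wells plus 3 SD, cut at about 25% in these data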
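Material: rat Arfgap1 catalytic domain, aa 1-136; also added: human ARF1(Δ1-17)-GTP substrate; compound dosing: one concentration, 16.5 µM, DMSO 1.26%; incubation: GTP hydrolysis reaction 2 h at 25 °C; measured by: Tracer-displacement fluorescence polarization with EDTA stop, 620/688 nm; evaluation: % inhibition from polarization; repeats: one replicate per compound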
ASAP1 GAP inh = inhibitors of human ASAP1 ArfGAP activity, primary screen, biochemical, fluorescence polarization; 0.19% of 360,000 active; inhibition, % at 16.5 µM; AID 624377, 2012; Arf-GAP with SH3 domain, ANK repeat and PH domain-containing protein 1 (Homo sapiens), …; ASAP1-stimulated ARF1 GTP hydrolysis, GDP FP detection; in the data active = inhibition above about 25%
Target sequence (Q9ULH1 325-724 limits assumed): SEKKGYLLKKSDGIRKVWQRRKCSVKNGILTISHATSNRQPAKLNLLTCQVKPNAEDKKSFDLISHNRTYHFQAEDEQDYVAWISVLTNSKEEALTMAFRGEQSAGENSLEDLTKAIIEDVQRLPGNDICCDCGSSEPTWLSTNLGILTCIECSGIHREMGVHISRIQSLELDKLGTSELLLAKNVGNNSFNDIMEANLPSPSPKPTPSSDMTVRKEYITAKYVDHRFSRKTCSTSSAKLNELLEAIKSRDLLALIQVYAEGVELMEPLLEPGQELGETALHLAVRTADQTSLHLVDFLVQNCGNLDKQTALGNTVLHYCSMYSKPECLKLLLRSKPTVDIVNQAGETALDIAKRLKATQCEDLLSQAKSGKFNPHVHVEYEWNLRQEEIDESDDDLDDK
PKD1 kinase inh = inhibitors of human PKD1 kinase, biochemical, fluorescence polarization; inhibition, % (test concentration not listed); 0.056% of 200,000 active; Serine/threonine-protein kinase D1 (Homo sapiens), Q15139; PKD1 kinase fluorescence polarization assay; in the data active = inhibition above about 50%
PKD FP artifact = fluorescence polarization interference in PKD1 assay, artefact control for PKD1 inhibitor project, biochemical, 140K library | AID 1315, 2008 | inhibition, % at 10 µM | shares compounds with PKD1 kinase inh | PKD1 FP assay interference counter-screen | 85 tested, under 10 active; call rule not given here
PP5 inh confirm = PP5 phosphatase inhibitors, confirmation, biochemical, fluorescence, human | shares compounds with PP5 inh | Purified PP5, fluorogenic phosphatase substrate | inhibition, % at 6.7 µM | 22% of 460 active | AID 2331, 2010; in the data active = inhibition above about 9.5%
PP1 inh counter = PP1 phosphatase inhibitors, counter-screen for PP5 inhibitor project, biochemical, fluorescence, triplicate. PP1 enzyme, fluorescent phosphatase substrate. AID 2355, 2010. 4% of 460 active. shares compounds with PP5 inh. inhibition, % at 6.7 µM; in the data active = inhibition above about 16%
Target sequence (P62136 whole entry, looked up): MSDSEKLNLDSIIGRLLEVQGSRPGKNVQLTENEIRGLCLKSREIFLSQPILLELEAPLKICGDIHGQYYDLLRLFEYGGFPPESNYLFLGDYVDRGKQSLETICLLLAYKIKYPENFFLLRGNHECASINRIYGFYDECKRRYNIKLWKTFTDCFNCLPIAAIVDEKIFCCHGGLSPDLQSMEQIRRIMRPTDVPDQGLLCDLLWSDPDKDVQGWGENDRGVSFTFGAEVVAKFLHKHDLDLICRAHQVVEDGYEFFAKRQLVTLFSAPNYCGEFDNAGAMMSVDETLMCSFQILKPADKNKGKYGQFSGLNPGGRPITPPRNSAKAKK
ARFGAP1 confirm = ARFGAP1 inhibitor hit confirmation, biochemical, fluorescence polarization, triplicate; shares compounds with ARFGAP1 inhibitor; ARFGAP1-stimulated ARF1 GTP hydrolysis, GDP tracer FP; inhibition, % at 16.5 µM; 30% of 890 active;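 active = average inhibition over triplicates above the hit cutoff set in the earlier primary screen, cut at about 25% in these data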
Of the large screens only hits and unclear results are named; the others gave an inactive call (follow-up assays come after a bar, where shown).

Cn1cc(CNCCCn2ncc3ccccc32)c(-c2ccccc2F)n1	PP5 inh 16 | PP5 inh confirm inactive | PP1 inh counter inactive
Cc1ccc(S(=O)(=O)N2CCN(C(=O)CN3CCOCC3)C2C(C)C)cc1 (stereo unspecified)	PP5 inh 12 | PP5 inh confirm inactive | PP1 inh counter inactive
COc1ccc(C(CNC(=O)c2cccc(Br)c2)N2CCCC2)cc1 (stereo unspecified)	PP5 inh 10 | PP5 inh confirm inactive | PP1 inh counter inactive
Cc1csc(NC(=O)C2C3C=CC(O3)C2C(=O)O)n1 (stereo unspecified)	PP5 inh 16 | PP5 inh confirm 15 | PP1 inh counter inactive
O=C1C(=O)c2ccccc2C(O)=C1c1ccccc1F	none (no result: PKD1 kinase inh)
CCOc1ccccc1OCC(=O)Nc1nc2ccccc2[nH]1	none
Cc1ccc(-c2cc(C(=O)NCc3cccs3)no2)cc1	PP5 inh 9.9 | PP5 inh confirm inactive | PP1 inh counter inactive
CC(C)=CCC/C(C)=C/CN1C(=O)N(c2ccc(F)cc2)[C@H]2C[C@@H](c3ccccc3)[C@@H](C)[C@@H](C(=O)N3CCOCC3)C[C@H]21	none (no result: PP5 inh, PKD1 kinase inh)
CCOc1ccc(NC(=S)Nc2ccc3nsnc3c2)cc1	PP5 inh 12, ARFGAP1 inhibitor 26 | PP5 inh confirm 49 | PP1 inh counter inactive | ARFGAP1 confirm inactive
Cc1ccsc1C(=O)N1CCC1(C)C(=O)Nc1ccc2c(c1)OCCO2 (stereo unspecified)	none (no result: PP5 inh, PKD1 kinase inh)
CCOc1ccc(NC(=O)Nc2ccc3nsnc3c2)cc1	none
COc1cccc(CN(C)CC(=O)NCc2ccc(F)cc2)c1OC	PP5 inh 12 (no result: PKD1 kinase inh) | PP5 inh confirm inactive | PP1 inh counter inactive
C=C(C)C1CC=C(C)/C(=N/NC(=O)CNc2ccc(C)cc2C)C1 (stereo unspecified)	none
COCCCNC(=O)C[C@H]1C[C@@]2(C(=O)OC)C(=C[C@H](C(C)(C)C)O[C@@H]2C)N(CCc2ccc(OC)c(OC)c2)C1=O	none (no result: PP5 inh, PKD1 kinase inh)
O=C(NCC1CCCO1)c1cc2c([nH]c3ccccc32)c(-c2cccc(Cl)c2)n1 (stereo unspecified)	PP5 inh 11 (no result: ARFGAP1 inhibitor, ASAP1 GAP inh, PKD1 kinase inh) | PP5 inh confirm inactive | PP1 inh counter inactive
CCc1ccc(S(=O)(=O)/N=C2\C=C(Nc3cccc(C(=O)O)c3)C(=O)c3ccccc32)cc1	PP5 inh 11 (no result: PKD1 kinase inh) | PP5 inh confirm 42 | PP1 inh counter inactive
O=[N+]([O-])c1cccnc1N1CCC(c2cc(-c3cccc(C(F)(F)F)c3)n[nH]2)CC1	PP5 inh 10 | PP5 inh confirm inactive | PP1 inh counter inactive
O=[N+]([O-])c1cc(C(F)(F)F)ccc1N1CCC(O)CC1	none
NC(=O)c1ncn([C@@H]2O[C@H](C(=O)N[C@H](Cc3ccccc3)C(=O)N3CCN(c4ccc(Cl)cn4)CC3)[C@@H](O)[C@H]2O)n1	none (no result: PP5 inh, PKD1 kinase inh)
CCc1ccc(NC(=O)C2CCN(c3c(N4CCCC4)c(=O)c3=O)CC2)cc1	none (no result: PKD1 kinase inh)
C=C(C)C1CC=C(C)/C(=N/NC(=O)CNc2ccc(OCC)cc2)C1 (stereo unspecified)	PP5 inh 9.6 (no result: ARFGAP1 inhibitor, ASAP1 GAP inh) | PP5 inh confirm inactive | PP1 inh counter inactive
CC1=C(C(=O)Nc2cc(-c3cccc(F)c3)[nH]n2)C2(CCCCC2)OC1=O	PP5 inh 10 | PP5 inh confirm 15 | PP1 inh counter inactive
COCCCNC(=O)C[C@@H]1C[C@@]2(C(=O)OC)CCCCC=C2N(CCC2=CCCCC2)C1=O	none (no result: PP5 inh, PKD1 kinase inh)
Cc1ccccc1-c1ccc2c(c1)[C@@H]1C[C@H](N(C)S(=O)(=O)c3ccc(Cl)cc3)[C@H]([C@H](C)O)CN1CC2	none (no result: PP5 inh, PKD1 kinase inh)
O=C(Nc1ccc(CN2CCOCC2)cc1)c1ccc(-c2cccc(Cl)c2)o1	ARFGAP1 inhibitor 32, PKD1 kinase inh 86 | PKD FP artifact inactive | ARFGAP1 confirm 27
O=C(NCc1ccccc1)[C@@H]1CCCN1C(=O)[C@H]1CCCN1C(=O)c1c(F)cccc1F	none (no result: PP5 inh, PKD1 kinase inh)
CCCCNc1cccc2c1S(=O)(=O)N[C@H](C)CO2	none (no result: PP5 inh, PKD1 kinase inh)
C#CCN1C(=O)C(O)(CC(=O)c2cccc(OC)c2)c2ccccc21 (stereo unspecified)	none
CCCCOC(=O)C1=C(C)NC2(O)c3ccccc3C(=O)C12O (stereo unspecified)	none
O=C(O)c1ccc(NC2=C(N3CCOCC3)C(=O)c3ccccc3C2=O)cc1	none
CC(C)Sc1nsc2nc(=O)c(/C=C3\C=Nc4ccccc43)c(N)n12	PP5 inh 14 | PP5 inh confirm inactive | PP1 inh counter inactive
NS(=O)(=O)c1ccc(NC2=CC(=O)C(=O)c3ccccc32)cc1	PP5 inh 11 (no result: PKD1 kinase inh) | PP5 inh confirm 37 | PP1 inh counter inactive
COc1ccccc1N1CCN(C(=O)c2ccc(COc3cccc4c3OC(C)(C)C4)cc2)CC1	PP5 inh 12 (no result: PKD1 kinase inh) | PP5 inh confirm inactive | PP1 inh counter inactive
O=C(Nc1ccc(Cl)cc1)N1CCCN(c2ccc(C(F)(F)F)cc2[N+](=O)[O-])CC1	PP5 inh 12 (no result: PKD1 kinase inh) | PP5 inh confirm inactive | PP1 inh counter inactive
Cc1cc(C(=O)c2ccccc2)cc(C)c1O	none (no result: PP5 inh, PKD1 kinase inh)
CCOC(=O)c1ccc(NC(=O)C2C3CCC(C3)C2C(=O)O)cc1 (stereo unspecified)	none
O=C1C(c2ccccc2)=[N+]([O-])c2ccccc21	PP5 inh 10 (no result: PKD1 kinase inh) | PP5 inh confirm 36 | PP1 inh counter 88
Cc1cccc(C)c1-n1nnnc1C(c1ccnc2ccccc12)N1CCN(C(=O)OCc2ccccc2)CC1 (stereo unspecified)	none (no result: PP5 inh, PKD1 kinase inh)
CC(C)c1ccc(NC(=O)Nc2nc(C(N)COCc3ccccc3)cs2)cc1 (stereo unspecified)	none (no result: PP5 inh, PKD1 kinase inh)
C=CCc1c(C)nc(SC)nc1Nc1ccc(C(=O)O)cc1	PP5 inh 11 | PP5 inh confirm inactive | PP1 inh counter inactive
Cn1c(=O)c2cc(NC(=O)Nc3cccnc3)ccc2n1-c1ccc(C(C)(C)C)cc1	none (no result: PP5 inh, PKD1 kinase inh)
COC(=O)[C@]12C[C@H](CC(=O)N3CCN(C(=O)C4CC4)CC3)C(=O)N(Cc3ccc4c(c3)OCO4)C1=C[C@H](COCc1ccccc1)O[C@@H]2C	none (no result: PP5 inh, PKD1 kinase inh)
Cc1cc(C)c2nc(C)cc(Nc3ccc(C(=O)N4CCOCC4)cc3)c2c1	PP5 inh 11 (no result: PKD1 kinase inh) | PP5 inh confirm inactive | PP1 inh counter inactive
O=C(COc1cccc2ccccc12)Nc1nc2ccccc2[nH]1	PP5 inh 10 | PP5 inh confirm inactive | PP1 inh counter inactive
CC1=C(C(=O)OC(C)C)C2(O)C(=O)c3ccccc3C2(O)N1 (stereo unspecified)	PP5 inh 12 | PP5 inh confirm 16 | PP1 inh counter inactive

Screens (PubChem)
